This is an account of results in ChEMBL document CHEMBL4152363, “Andrographolide derivative as STAT3 inhibitor that protects acute liver damage in mice” (Bioorg Med Chem, 2018).

Data set [1] concerns the target T1, Signal transducer and activator of transcription 3 (Homo sapiens, UniProt P40763). Kind of data set: Inhibition of IL-6 stimulated STAT3 activation in human AD293 cells incubated with IL-6 for 16 hrs followed by compound addition measured after 6 hrs by luciferase reporter gene assay. It is filed as cell-based. The method in brief:
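AD-293 cells stimulated with 2.5 μg/mL IL-6; compound treatment 6 h; luciferase activity read from cell extracts; EC50 derived.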

The target of data set [2] is T1, Signal transducer and activator of transcription 3. Kind of data set: Inhibition of […] activation in human AD293 cells incubated […] for 16 hrs followed by compound addition measured after 4 hrs by luciferase reporter gene assay. It is filed as cell-based.
The target is the same in data set [3]. Kind of data set: Inhibition of IFNgamma-stimulated STAT3 phosphorylation at Tyr705 residues in human AD293 cell lysates incubated with IFNgamma followed by compound addition at 10 uM by Western blot analysis. An outline of the steps:
(§1)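 AD-293 cells treated with 1 μg/mL IFN-γ alone or with compounds at 10 μM; phospho- and total STAT1 and STAT3 assessed by western blot; representative of at least three independent experiments.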

Data set [4] concerns the target T2, Signal transducer and activator of transcription 1-alpha/beta (Homo sapiens) (UniProt P42224).
T2 sequence (whole entry): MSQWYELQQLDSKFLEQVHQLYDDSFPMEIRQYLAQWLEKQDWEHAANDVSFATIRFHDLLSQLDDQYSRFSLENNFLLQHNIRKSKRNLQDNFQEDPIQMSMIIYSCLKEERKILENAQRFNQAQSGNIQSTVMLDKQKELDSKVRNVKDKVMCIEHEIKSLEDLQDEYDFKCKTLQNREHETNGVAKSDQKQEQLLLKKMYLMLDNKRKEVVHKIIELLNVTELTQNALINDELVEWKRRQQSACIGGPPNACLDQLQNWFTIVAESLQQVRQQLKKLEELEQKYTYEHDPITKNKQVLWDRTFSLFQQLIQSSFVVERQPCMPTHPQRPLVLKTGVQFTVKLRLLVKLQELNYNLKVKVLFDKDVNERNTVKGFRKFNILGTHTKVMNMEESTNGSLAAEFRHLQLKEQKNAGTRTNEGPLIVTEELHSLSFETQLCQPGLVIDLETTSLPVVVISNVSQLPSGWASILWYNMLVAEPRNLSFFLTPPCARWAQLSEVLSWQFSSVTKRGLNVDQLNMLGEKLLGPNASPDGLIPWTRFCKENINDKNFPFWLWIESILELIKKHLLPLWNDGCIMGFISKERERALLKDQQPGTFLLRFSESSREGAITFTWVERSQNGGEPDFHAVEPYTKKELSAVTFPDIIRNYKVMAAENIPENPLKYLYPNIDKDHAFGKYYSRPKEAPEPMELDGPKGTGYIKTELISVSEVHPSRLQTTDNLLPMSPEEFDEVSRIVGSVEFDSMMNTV
Nature of the data set: Inhibition of IFNgamma-stimulated STAT1 phosphorylation at Tyr701 residues in human AD293 cell lysates incubated with IFNgamma followed by compound addition at 10 uM by Western blot analysis. An outline of the steps:
as §1

The test system of a further data set is AD293. Kind of data set: (§2) Cytotoxicity against human AD293 cells. It is filed as cell-based. The note with it: ad293. The method in brief: (§3)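 AD-293 or HeLa cells grown in high-glucose DMEM with 10% FBS and 1% penicillin-streptomycin; compound exposure 24 h; cytotoxicity reported as CC10.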
In data set [5] the target is T1, Signal transducer and activator of transcription 3. Nature of the data set: Inhibition of IFNgamma-stimulated STAT3 activation in human HeLa cells incubated with IFNgamma for 16 hrs followed by compound addition measured after 24 hrs by luciferase reporter gene assay. It is filed as cell-based. An outline of the steps:
(§4)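 AD-293 or HeLa cells in DMEM/10% FBS stimulated with 20 pg/mL IFN-γ; compound treatment 24 h; luciferase activity measured in cell extracts; EC50 derived.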

The target is the same in data set [6]. Nature of the data set: Inhibition of IFNgamma-stimulated STAT3 activation in human AD293 cells incubated with IFNgamma for 16 hrs followed by compound addition measured after 24 hrs by luciferase reporter gene assay. In kind it is cell-based. An outline of the steps:
as §4

Data set [7] shares this target. Kind of data set: Inhibition of […] activation in human HeLa cells incubated […] for 16 hrs followed by compound addition measured after 4 hrs by luciferase reporter gene assay. In kind it is cell-based. The method in brief:
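NF-κB pathway in AD-293 or HeLa cells stimulated with 50 ng/mL TNF-α; compound treatment 4 h; luciferase activity read from cell extracts; EC50 derived.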

In another data set the test system is HeLa. Nature of the data set: Cytotoxicity against human HeLa cells. In kind it is cell-based. The method in brief: as §3
Data set [8] in a line: as §2. In kind it is cell-based. The note with it: AD293 cells. An outline of the steps: as §3
Data set [9] deals with T1, Signal transducer and activator of transcription 3. Kind of data set: Inhibition of IFNgamma-stimulated GFP/FLAG-tagged STAT3 dimerization in human AD293 cells incubated for 6 hrs by Western blot analysis. It is filed as cell-based. An outline of the steps: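 AD-293 cells co-transfected 48 h with GFP- and FLAG-tagged STAT3 plasmids, then IFN-γ with or without compound for 6 h; 100 μg lysate (RIPA) immunoprecipitated with anti-FLAG and protein G beads; blots probed for GFP and FLAG, chemiluminescent detection.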

SMILES strings stand for the structures. Active and inactive are the calls of the source. The calls are words filed in the database; no cut-off is given here. Bounds are passed on as bounds.

T1 sequence (P40763 whole entry): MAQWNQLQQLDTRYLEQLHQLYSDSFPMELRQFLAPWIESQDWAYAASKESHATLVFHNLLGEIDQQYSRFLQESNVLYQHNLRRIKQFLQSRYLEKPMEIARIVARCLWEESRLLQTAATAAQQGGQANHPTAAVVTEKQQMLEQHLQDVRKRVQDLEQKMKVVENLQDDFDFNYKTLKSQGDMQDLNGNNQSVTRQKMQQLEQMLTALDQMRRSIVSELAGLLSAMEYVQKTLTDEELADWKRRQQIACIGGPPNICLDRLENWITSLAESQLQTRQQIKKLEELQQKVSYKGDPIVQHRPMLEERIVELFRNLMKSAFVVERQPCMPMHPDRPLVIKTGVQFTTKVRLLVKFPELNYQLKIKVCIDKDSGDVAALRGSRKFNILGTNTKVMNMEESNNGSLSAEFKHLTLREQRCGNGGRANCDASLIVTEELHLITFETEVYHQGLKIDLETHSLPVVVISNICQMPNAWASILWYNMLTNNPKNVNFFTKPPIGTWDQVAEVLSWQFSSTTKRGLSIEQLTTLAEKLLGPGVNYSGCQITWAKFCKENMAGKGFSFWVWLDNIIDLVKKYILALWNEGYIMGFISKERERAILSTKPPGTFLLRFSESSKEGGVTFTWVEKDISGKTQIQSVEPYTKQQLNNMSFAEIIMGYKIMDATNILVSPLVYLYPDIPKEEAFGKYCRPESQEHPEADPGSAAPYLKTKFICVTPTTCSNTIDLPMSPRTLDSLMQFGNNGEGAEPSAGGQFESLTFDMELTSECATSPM

Consider `CC(C)(C)[Si](C)(C)O[C@@H]1CC[C@]2(C)[C@H](CC[C@]3(CO3)[C@H]2C/C=C2/C(=O)OC[C@H]2O)[C@]1(C)CO`, for which the EC50 in data set [1] was > 10 µM; in [2], > 10 µM; in data set [5], 8.34 µM; in data set [6], 5.38 µM; in [7], > 10 µM. Also, the inhibition result in [3] and in [4] was “inactive” throughout. Besides, the CC10 with AD293 and with HeLa was > 10 µM in each case.
As to `C=C1CC[C@@H]2[C@](C)(CO)[C@H](O)CC[C@@]2(C)[C@@H]1C/C=C1/C(=O)OC[C@H]1O[Si](C)(C)C(C)(C)C`, the concentration for a half-maximal effect (EC50) in [1] is 10.6 µM; in data set [2], > 10 µM; in [5], 6.57 µM; in data set [6], 5.68 µM; in data set [7], > 10 µM. Besides, the inhibition result in data set [3] and in [4] was “inactive” in each case. The CC10 in the data set with AD293 and with HeLa was > 10 µM in each case.
In the case of `CC(=O)OC[C@]1(C)C(=O)CC[C@@]2(C)[C@H](C/C=C3/C(=O)OC[C@H]3O[Si](C)(C)C(C)(C)C)[C@]3(CC[C@@H]21)CO3`, the 50% effective concentration (EC50) is > 10 µM in data set [1]; > 10 µM in [2]; 8.34 µM in data set [5]; 5.38 µM in data set [6]; > 10 µM in [7]. For the same molecule, the inhibition entry in [3] was “Active”. In addition, the CC10 in the data set with AD293 and with HeLa was > 10 µM in each case.
Consider `C=C1CC[C@H]2[C@@](C)(CCC(=O)[C@@]2(C)CO[Si](C)(C)C(C)(C)C)[C@@H]1C/C=C1/C(=O)OC[C@H]1OC(C)=O`, for which the EC50 in data set [1] is 0.99 µM; in data set [2], 7.52 µM; in [5], 4.43 µM; in data set [6] it was 1.97 µM; in [7] it was 4.57 µM. Also, the half-maximal cytotoxic concentration (CC50) in data set [8] turned out to be 7.35 µM. Moreover, the CC10 in the data set with HeLa is > 10 µM.
For `CC(C)(C)[Si](C)(C)OC[C@]1(C)C(=O)CC[C@@]2(C)[C@H](C/C=C3/C(=O)OC[C@H]3O)[C@]3(CC[C@@H]21)CO3`, the EC50 in [1], in [2], in [5], in data set [6] and in data set [7] was > 10 µM each time. In data set [8], the CC50 stood at 8.31 µM. Besides, the CC10 in the data set with HeLa was > 10 µM.
For `C=C1CC[C@@H]2[C@](C)(CO[Si](C)(C)C(C)(C)C)[C@H](OC(C)=O)CC[C@@]2(C)[C@@H]1C/C=C1/C(=O)OC[C@H]1OC(C)=O`, the half-maximal effective concentration (EC50) in data set [1] is > 10 µM; in data set [2], > 10 µM; in data set [5], 5.8 µM; in [6], 5.05 µM; in data set [7] it was > 10 µM. In addition, the inhibition entry in [3] and in [4] was “inactive” in each case. The CC10 in the data set with AD293 and in the data set with HeLa was > 10 µM each time.
In data set [9], `Cc1ccc(S(=O)(=O)OCC(=O)Nc2ccc(C(=O)O)cc2)cc1` yielded a half-inhibitory concentration (IC50) of 86 µM.
Regarding `C=C1CC[C@H]2[C@@](C)(CCC(=O)[C@@]2(C)CO[Si](C)(C)C(C)(C)C)[C@@H]1C/C=C1/C(=O)OC[C@H]1O`, the EC50 in [1] amounted to 6.45 µM; in data set [2] it was 7.75 µM; in [5], 8.95 µM; in data set [6], 3.45 µM; in data set [7], 8.81 µM. The same molecule had a CC50 in data set [8] of 2.35 µM. Moreover, the CC10 in the data set on HeLa is > 10 µM.
As to `CC(C)(C)[Si](C)(C)O[C@@H]1CC[C@]2(C)[C@H](CC[C@@]3(CO3)[C@H]2C/C=C2/C(=O)OC[C@H]2O)[C@]1(C)CO`, the EC50 in [1] is 4.16 µM; in [2], > 10 µM; in data set [5] it was 6.15 µM; in data set [6] it was 5.39 µM; in data set [7] it was > 10 µM. Moreover, the inhibition result in data set [3] and in [4] was “inactive” each time. Further, the CC10 with AD293 and with HeLa was > 10 µM throughout.
